Measurements from PMC9844543 (Nano letters, 2022).

Test: Critical gelation concentration by vial inversion after addition of PBS
Type: physicochemical
Procedure, shortened: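 Self-assembling collagen-binding peptide amphiphile filaments were dissolved in water. They were either left unsprayed, sprayed with an atomizer, or emitted from a jet nebulizer as a respirable aerosol. PBS was then added to give 1× PBS, and gelation was judged by vial inversion.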

Sequence: LRELHLNNN [CBDA]
- critical gelation concentration (CGC) (after spraying with an atomizer): 1 mM
- critical gelation concentration (CGC) (filaments in water, PBS added to final 1× PBS, not sprayed): ~ 1 mM
